Activity calls are given as the source filed them.
How the values were obtained:
Plasmodium falciparum [1] = assay: Antimalarial activity against chloroquine-resistant Plasmodium falciparum FcM29; format: functional, organism-based
How it was run: (§1)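 Asexual P. falciparum grown in culture at 37°C under 5% CO2 and exposed to drug dilutions for 48 h. Growth inhibition measured by radioactive micromethod. IC50 read graphically from concentration vs % growth inhibition; mean of at least three independent experiments.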

Plasmodium falciparum [2] = assay: Antimalarial activity against chloroquine-sensitive Plasmodium falciparum F32; format: functional, organism-based; how it was run: as §1
Plasmodium falciparum [3] = assay: Antimalarial activity against chloroquine-resistant Plasmodium falciparum FcB1; format: functional, organism-based; how it was run: as §1
Plasmodium falciparum [4] = assay: Antimalarial activity against chloroquine-sensitive Plasmodium falciparum Nigeria; format: functional, organism-based, Nigerian; how it was run: as §1
[5] = test system: Plasmodium vinckei petteri; assay: Antimalarial activity against Plasmodium vinckei petteri infected subcutaneously dosed Swiss Albino mice (Mus musculus); format: functional; details: for ED50 / ED90: Plasmodium vinckei, sc
How it was run: (§2)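 Four-day suppressive test: groups of five female Swiss albino mice infected i.p. on day 0 with 2 × 10^7 parasitized red cells, then dosed once daily for 4 days (i.p., p.o. or s.c.; DMSO vehicle, chloroquine in 0.9% NaCl). Parasitemia read on day 4 vs untreated controls; ED50/ED90 as % growth inhibition; CD50/CD90 = cure (no parasites at 60 days).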

[6] = test system: Plasmodium vinckei petteri; assay: Antimalarial activity against Plasmodium vinckei petteri infected orally dosed Swiss Albino mice (Mus musculus); format: functional; details: for ED50 / ED90: Plasmodium vinckei, po; how it was run: as §2
[7] = Cytotoxicity against human HCT cells assessed as [3H]thymidine incorporation; format: cell-based
How it was run: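 HCT human colorectal tumour cells grown with 10% fetal calf serum and harvested with 0.05% trypsin-EDTA. Plated at 15 × 10^3 cells/well with drug dilutions.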

Plasmodium falciparum [8] = assay: Growth inhibition after 6 hrs in chloroquine-resistant Plasmodium falciparum FcB1; format: functional, organism-based; details: FcB1, 6 h
How it was run: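 Plasmion-synchronized FcB1 parasites plated at ring stage and exposed to drug during successive 6-h windows of the erythrocytic cycle (one plate per period). Artemisinin tested at 7, 14, 28 nM; chloroquine at 120, 163, 232 nM; trioxaquine at 11.5, 23, 46 nM. Dilutions prepared daily.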

[9] = test system: Plasmodium yoelii nigeriensis; assay: Antimalarial activity against Plasmodium yoelii nigeriensis infected subcutaneously dosed mice (Mus musculus); format: functional
How it was run: (§3)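 Four-day suppressive test with P. yoelii nigeriensis: infected mice given drug once daily for four consecutive days p.o. or s.c. (DMSO vehicle, chloroquine in 0.9% NaCl). Parasitemia compared with untreated controls. Cure was defined as no parasites detected after 60 days, with CD50 taken as the dose curing 50% of mice.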

[10] = test system: Plasmodium vinckei petteri; assay: Antimalarial activity against Plasmodium vinckei petteri infected intraperitoneally dosed Swiss Albino mice (Mus musculus); format: functional; how it was run: as §2
[11] = test system: Plasmodium yoelii nigeriensis; assay: Antimalarial activity against Plasmodium yoelii nigeriensis infected mice (Mus musculus) by oral dose; format: functional; how it was run: as §3
[12] = test system: Plasmodium vinckei petteri; assay: Antimalarial activity against Plasmodium vinckei petteri infected mice (Mus musculus) at 5 mg/kg/day, peroral administered 4 days after infection for 4 days; format: functional, organism-based
How it was run: (§4)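 Established-infection test: mice infected with 10^6 P. vinckei petteri on day 0 and left untreated until day 4. Then dosed p.o. by gavage once daily in DMSO for 4 days (days 4–7). Thin blood smears taken daily before and after treatment, with follow-up for recrudescence to 60 days.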

[13] = Ratio of IC50 for HCT cells to IC50 for Plasmodium falciparum; format: functional
[14] = test system: Plasmodium vinckei petteri; assay: Antimalarial activity against Plasmodium vinckei petteri infected mice (Mus musculus) at 13 mg/kg/day, peroral administered 4 days after infection for 4 days; format: functional, organism-based; how it was run: as §4
Mus musculus [15] = assay: Mortality rate in Plasmodium vinckei petteri infected mice (Mus musculus) at 50 mg/kg, subcutaneously; format: functional, organism-based; set-up: dose 50 mg/kg
How it was run: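 Subacute toxicity: P. vinckei petteri-infected mice dosed on four consecutive days (day 0–3) at 10, 25 or 50 mg/kg/day p.o., i.p. or s.c. Five mice per dose and route.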

[16] = Ratio of LD50 for Swiss mice (Mus musculus) to ED50 for Plasmodium vinckei petteri infected mice (Mus musculus); format: functional
How it was run: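 Therapeutic index: LD50 (healthy Swiss mice, observed 60 days) divided by ED50 from the 4-day P. vinckei petteri suppressive test.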

Plasmodium falciparum [17] = assay: Antimalarial activity against chloroquine-resistant Plasmodium falciparum W2 gametocytes (stage 2 & 3); format: functional, organism-based
How it was run: (§5)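 W2 gametocyte cultures treated with 50 mM N-acetyl-D-glucosamine for 3 or 5 days to remove asexual forms. Young (7-day) or old (13-day) cultures exposed to drug dilutions for 48 h. Giemsa thin films made and gametocytes counted per 6,000–10,000 erythrocytes. Mean of three independent experiments.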

Plasmodium falciparum [18] = assay: Antimalarial activity against chloroquine-resistant Plasmodium falciparum W2 asexual […]; format: functional, organism-based
Plasmodium falciparum [19] = assay: Antimalarial activity against chloroquine-resistant Plasmodium falciparum W2 gametocytes (stage 4 & 5); format: functional, organism-based; how it was run: as §5
Mus musculus [20] = assay: Toxicity against Swiss mouse at 200 mg/kg, po after 4 days; format: organism-based; set-up: dose 200 mg/kg, route oral; details: in vivo, 96 h
How it was run: (§6)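 Healthy Swiss mice given 100, 200 or 400 mg/kg/day p.o. by gavage for four consecutive days; two to four mice per dose, two experiments. One mouse killed per dose on days 5, 30 and 60. Organs examined against NaCl- or DMSO-treated controls, with H&E sections of stomach.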

Mus musculus [21] = assay: Toxicity against Swiss mouse at 100 mg/kg, po after 4 days; format: organism-based; set-up: dose 100 mg/kg, route oral; details: in vivo, 96 h; how it was run: as §6
Mus musculus [22] = assay: Toxicity against Swiss mouse at 400 mg/kg, po after 4 days; format: organism-based; set-up: dose 400 mg/kg, route oral; details: in vivo, 96 h; how it was run: as §6
[23] = Plasmodium vinckei, ip, read-out: ED50
[24] = Plasmodium vinckei, ip, read-out: ED90

Structure (SMILES): CC(C)C1=C[C@H]2OC3(CCC(NCCNc4ccnc5cc(Cl)ccc45)CC3)OO[C@@]2(C)CC1 (stereo in doubt; form 6) [TRIOXAQUINE 3]
- IC50 (Plasmodium falciparum [1]): 0.018 µM
- IC50 (Plasmodium falciparum [2]): 0.018 µM
- IC50 (Plasmodium falciparum [3]): 0.026 µM
- IC50 (Plasmodium falciparum [4]): 0.018 µM

Structure (SMILES): CC(C)C1=C[C@H]2OC3(CCC(NCCNc4ccnc5cc(Cl)ccc45)CC3)OO[C@@]2(C)CC1 (stereo in doubt; form 2)
- IC50 (Plasmodium falciparum [1]): 0.032 µM
- IC50 (Plasmodium falciparum [3]): 0.048 µM

Structure (SMILES): C[C@@H]1CC[C@H]2[C@@H](C)C(=O)O[C@@H]3O[C@@]4(C)CC[C@@H]1[C@]32OO4 [ARTEMISININ]
- CD50 [5]: >10 mg/kg/day
- CD90 [5]: >10 mg/kg/day
- ED50 [5]: 3.2 mg/kg/day
- ED90 [5]: 8 mg/kg/day
- IC50 (Plasmodium falciparum [1]; Plasmodium falciparum, FcM29): 0.008 µM
- CD50 [6]: >25 mg/kg/day
- CD90 [6]: >25 mg/kg/day
- ED50 [6]: 17 mg/kg/day
- ED90 [6]: 30 mg/kg/day
- IC50 (Plasmodium falciparum [2]; Plasmodium falciparum, F32): 0.006 µM
- IC50 (Plasmodium falciparum [3]; Plasmodium falciparum, FcB1): 0.005 µM
- IC50 [7]: > 35 µM
- IC50 (Plasmodium falciparum [8]): 0.015 µM
- CD50 [9]: 7 mg/kg/day
- CD90 [9]: 23 mg/kg/day
- ED50 ([9]; Plasmodium yoelii, sc): 5 mg/kg/day
- ED90 ([9]; Plasmodium yoelii, sc): 23 mg/kg/day
- ED50 [10, 23]: 4 mg/kg/day
- ED90 [10, 24]: > 5 mg/kg/day
- CD50 [11]: 75 mg/kg/day
- CD90 [11]: >100 mg/kg/day
- ED50 ([11]; Plasmodium yoelii, po): 16 mg/kg/day
- ED90 ([11]; Plasmodium yoelii, po): 27 mg/kg/day
- Activity [12]: Active
- Ratio IC50 [13]: 4370

Structure (SMILES): CC(C)C1=C[C@H]2OC3(CCC(NCCNc4ccnc5cc(Cl)ccc45)CC3)OO[C@@]2(C)CC1 (stereo not given in full) [listing 1 of 2 here]
- Activity [14]: Active
- Activity (Mus musculus [15]): inactive
- Ratio LD50/ED50 [16]: 100

Structure (SMILES): COc1cc(NC(C)CCCNC2CCC3(CC2)OO[C@@]2(C)CCC(C(C)C)=C[C@H]2O3)c2ncccc2c1 (stereo not given in full)
- IC50 (Plasmodium falciparum [17]): 0.057 µM
- IC50 (Plasmodium falciparum [18]): 0.043 µM
- IC50 (Plasmodium falciparum [19]): 0.046 µM

Structure (SMILES): CC(C)C1=C[C@H]2OC3(CCC(NCCNc4ccnc5cc(Cl)ccc45)CC3)OO[C@@]2(C)CC1 (stereo not given in full) [listing 2 of 2 here]
- CD50 [5]: 5 mg/kg/day
- CD90 [5]: 8 mg/kg/day
- ED50 [5]: 1.5 mg/kg/day
- ED90 [5]: 9 mg/kg/day
- Activity (Mus musculus [20]): Non-toxic
- CD50 [6]: 12 mg/kg/day
- CD90 [6]: 24 mg/kg/day
- ED50 [6]: 4 mg/kg/day
- ED90 [6]: 9 mg/kg/day
- CD50 [10]: 5 mg/kg/day
- CD90 [10]: 8 mg/kg/day
- ED50 [10, 23]: 0.7 mg/kg/day
- ED90 [10, 24]: 8 mg/kg/day
- Activity (Mus musculus [21]): Non-toxic
- Activity (Mus musculus [22]): Non-toxic

Structure (SMILES): CC(C)C1=C[C@H]2OC3(CCC(NCCNc4ccnc5cc(Cl)ccc45)CC3)OO[C@@]2(C)CC1 (stereo in doubt; form 3)
- IC50 (Plasmodium falciparum [1]): 0.023 µM
- IC50 (Plasmodium falciparum [3]): 0.047 µM

Structure (SMILES): CC(C)C1=C[C@H]2OC3(CCC(NCCNc4ccnc5cc(Cl)ccc45)CC3)OO[C@@]2(C)CC1 (stereo in doubt; form 5)
- Ratio LD50/ED50 [16]: 23

Structure (SMILES): CC(C)C1=C[C@H]2OC3(CCC(NCCNc4ccnc5cc(Cl)ccc45)CC3)OO[C@@]2(C)CC1 (stereo in doubt; form 7) [TRIOXAQUINE 3]
- IC50 (Plasmodium falciparum [1]): 0.007 µM
- IC50 (Plasmodium falciparum [2]): 0.007 µM
- IC50 (Plasmodium falciparum [3]): 0.007 µM

Structure (SMILES): CC(C)C1=C[C@H]2OC3(CCC(NCCNc4ccnc5cc(Cl)ccc45)CC3)OO[C@@]2(C)CC1.O=C(O)CC(O)(CC(=O)O)C(=O)O (stereo in doubt; form 9)
- ED50 [10]: 3 mg/kg/day
- ED90 [10]: 8 mg/kg/day

Source: ChEMBL document CHEMBL1147097, “Trioxaquines are new antimalarial agents active on all erythrocytic forms, including gametocytes” (Antimicrob Agents Chemother, 2007)
